This note sets out measurements from ChEMBL document CHEMBL4304798, “Iterative Optimization of the Cyclic Peptide SFTI-1 Yields Potent Inhibitors of Neutrophil Proteinase 3” (ACS Med Chem Lett, 2019).

A short description of series [1]: Stability in human serum at 400 uM measured after 2 hrs by RP-HPLC analysis. The class given is ADME, cell-free. In outline: (§1)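 Peptides incubated in human serum at 37 °C and sampled over time. Values are mean ± SEM from three experiments.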
Series [2] has as its target T1, Myeloblastin (Homo sapiens) (UniProt P24158).
T1 sequence (whole entry): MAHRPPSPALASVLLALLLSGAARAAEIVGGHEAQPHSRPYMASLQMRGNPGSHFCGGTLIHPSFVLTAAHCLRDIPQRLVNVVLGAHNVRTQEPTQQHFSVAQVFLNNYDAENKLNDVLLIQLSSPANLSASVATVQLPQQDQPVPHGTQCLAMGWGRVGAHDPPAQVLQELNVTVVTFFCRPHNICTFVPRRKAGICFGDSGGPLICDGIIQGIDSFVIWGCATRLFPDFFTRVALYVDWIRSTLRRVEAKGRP
Description: Competitive inhibition of purified human proteinase 3 at 160 nM using MeOSuc-AAPV-MCA as substrate by fluorescence based assay. The method, boiled down:
(§2)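 Competitive inhibition screen against PR3, with each peptide variant tested at two fixed inhibitor concentrations.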

For series [3], the target named is T1, Myeloblastin (Homo sapiens). The series is described as follows: Competitive inhibition of purified human proteinase 3 at 40 nM using MeOSuc-AAPV-MCA as substrate by fluorescence based assay. The method, boiled down: as §2
The target of the next series is Chymotrypsin (Homo sapiens, UniProt Q99895+P17538+P40313+Q6GPI1). The series is described as follows: Inhibition of human chymotrypsin using Suc-AAPF-MCA as substrate by fluorescence based assay. The class given is protein assay.
In a further series the target is Trypsin (Homo sapiens, UniProt P07477+P07478+P35030). The series is described as follows: Inhibition of recombinant human trypsin using Boc-VPR-MCA as substrate by fluorescence based assay. The class given is protein assay.
The nature of series [4]: Stability in human serum at 400 uM measured after 24 hrs by RP-HPLC analysis. In kind it is ADME, cell-free. The settings on record: read-out: Stability. The method, boiled down: as §1
The next series has as its target T2, Myeloblastin (Homo sapiens, UniProt P24158).
T2 sequence (P24158 whole entry): T1 sequence (whole entry)
Description: Inhibition of purified human proteinase 3 using MeOSuc-AAPV-MCA as substrate by fluorescence based assay.

The target of a further series is Prothrombin (Homo sapiens, UniProt P00734). Description: Inhibition of recombinant human alpha thrombin using Boc-VPR-MCA as substrate by fluorescence based assay.
For a further series, the target named is T3, Chymase (Homo sapiens, UniProt P23946).
T3 sequence (P23946 whole entry): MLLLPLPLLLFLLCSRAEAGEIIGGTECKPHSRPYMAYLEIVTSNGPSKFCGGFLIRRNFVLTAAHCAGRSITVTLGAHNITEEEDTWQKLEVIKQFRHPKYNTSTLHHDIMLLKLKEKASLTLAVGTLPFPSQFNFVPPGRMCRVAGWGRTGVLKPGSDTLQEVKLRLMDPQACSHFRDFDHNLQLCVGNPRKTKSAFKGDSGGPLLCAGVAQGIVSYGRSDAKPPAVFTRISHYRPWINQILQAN
The series is described as follows: Inhibition of recombinant human chymase expressed in Pichia pastoris using NleTDY-pNA as substrate by fluorescence based assay.

A further series concerns the target T4, Cathepsin G (Homo sapiens, UniProt P08311).
T4 sequence (P08311 whole entry): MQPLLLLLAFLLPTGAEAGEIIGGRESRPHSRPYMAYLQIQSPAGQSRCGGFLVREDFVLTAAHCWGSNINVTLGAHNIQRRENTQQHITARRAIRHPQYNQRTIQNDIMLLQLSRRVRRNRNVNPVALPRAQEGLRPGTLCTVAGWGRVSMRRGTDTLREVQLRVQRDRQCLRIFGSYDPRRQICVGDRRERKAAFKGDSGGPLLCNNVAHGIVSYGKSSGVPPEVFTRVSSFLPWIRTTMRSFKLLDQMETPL
Description: Inhibition of human Cathepsin G using Suc-AAPF-MCA as substrate by fluorescence based assay.

For another series, the target named is T5, Neutrophil elastase (Homo sapiens, UniProt P08246).
T5 sequence (P08246 whole entry): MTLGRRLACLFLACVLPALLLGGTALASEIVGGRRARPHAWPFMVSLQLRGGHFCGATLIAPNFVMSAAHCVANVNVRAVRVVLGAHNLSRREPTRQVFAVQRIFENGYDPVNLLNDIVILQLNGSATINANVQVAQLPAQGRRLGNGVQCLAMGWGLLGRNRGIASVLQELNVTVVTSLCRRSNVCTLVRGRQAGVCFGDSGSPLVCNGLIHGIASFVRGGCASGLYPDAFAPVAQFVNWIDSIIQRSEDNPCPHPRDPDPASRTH
Description: Inhibition of human neutrophil elastase using MeOSuc-AAPV-MCA as substrate by fluorescence based assay.

Series [5] addresses T6, Neutrophil elastase (Homo sapiens) (UniProt P08246).
T6 sequence (whole entry): T5 sequence (P08246 whole entry)
The series is described as follows: Inhibition of human neutrophil elastase at 2.5 to 40 nM using MeOSuc-AAPV-MCA as substrate by fluorescence based assay.

Activity calls are given as the source filed them. The calls are words filed in the database; no cut-off is given here. Positions of bridges follow the written chain, without caps; N, C: chain ends. Non-standard residues stand in square brackets, D forms with d. Residues, ends and D or L forms follow the SMILES beside them. ξ: configuration not given here. *: point of attachment. ClZ = O=C(OCc1ccccc1Cl)*; ξAbu = CCC(N)C(=O)O

Take `CC[C@H](C)[C@@H]1NC(=O)[C@@H]2CCCN2C(=O)[C@@H]2CCCN2C(=O)[C@H]([C@@H](C)CC)NC(=O)[C@H](CO)NC(=O)[C@H](CCCCN)NC(=O)[C@H]([C@@H](C)O)NC(=O)[C@@H](NC(=O)[C@H](CCCNC(=N)N)NC(=O)CN)CSSC[C@@H](C(=O)N[C@@H](Cc2ccccc2)C(=O)N2CCC[C@H]2C(=O)N[C@@H](CC(=O)O)C(=O)O)NC1=O`: the Stability entry in series [1] was “Unstable”.
With `CCC1NC(=O)[C@H](CC(=O)O)NC(=O)[C@@H]2CSSC[C@H](NC(=O)[C@H]([C@@H](C)CC)NC(=O)[C@@H]3CCCN3C(=O)[C@@H]3CCCN3C(=O)[C@H](CC(=O)O)NC(=O)[C@H](CO)NC1=O)C(=O)N[C@@H](CC(N)=O)C(=O)N1CCC[C@H]1C(=O)N[C@@H](CC(N)=O)C(=O)NCC(=O)N[C@@H]([C@@H](C)O)C(=O)N2` (stereo partly drawn) (HELM PEPTIDE1{C.D.[CCC(N[*:1])C(=O)[*:2]].S.D.P.P.I.C.N.P.N.G.T}$PEPTIDE1,PEPTIDE1,1:R3-9:R3|PEPTIDE1,PEPTIDE1,1:R1-14:R2$$$V2.0), the “inhibition activity (active/inactive)” value in [2] was “Active”.
With `CCC1NC(=O)[C@H](CC(=O)O)NC(=O)[C@@H]2CSSC[C@H](NC(=O)[C@H]([C@@H](C)CC)NC(=O)[C@@H]3CCCN3C(=O)[C@@H]3CCCN3C(=O)[C@H](Cc3ccc(O)cc3)NC(=O)[C@H](CO)NC1=O)C(=O)N[C@@H](CC(N)=O)C(=O)N1CCC[C@H]1C(=O)N[C@@H](CC(N)=O)C(=O)NCC(=O)N[C@@H]([C@@H](C)O)C(=O)N2` (stereo partly drawn) (HELM PEPTIDE1{C.D.[CCC(N[*:1])C(=O)[*:2]].S.Y.P.P.I.C.N.P.N.G.T}$PEPTIDE1,PEPTIDE1,1:R3-9:R3|PEPTIDE1,PEPTIDE1,1:R1-14:R2$$$V2.0), the “inhibition activity (active/inactive)” value in series [2] is “Active”.
For the compound `CCC1NC(=O)[C@H](Cc2ccc(O)cc2)NC(=O)[C@@H]2CSSC[C@H](NC(=O)[C@H]([C@@H](C)CC)NC(=O)[C@@H]3CCCN3C(=O)[C@@H]3CCCN3C(=O)[C@H](CC(=O)O)NC(=O)[C@H](CO)NC1=O)C(=O)N[C@@H](CC(N)=O)C(=O)N1CCC[C@H]1C(=O)N[C@@H](CC(N)=O)C(=O)NCC(=O)N[C@@H]([C@@H](C)O)C(=O)N2` (stereo partly drawn) (HELM PEPTIDE1{C.N.P.N.G.T.C.Y.[CCC(N[*:1])C(=O)[*:2]].S.D.P.P.I}$PEPTIDE1,PEPTIDE1,1:R3-7:R3|PEPTIDE1,PEPTIDE1,1:R1-14:R2$$$V2.0), the “inhibition activity (active/inactive)” value in series [2] is “Active”.
On the same count and under the same terms, the value for `CCC1NC(=O)[C@H](Cc2ccc(O)cc2)NC(=O)[C@@H]2CSSC[C@H](NC(=O)[C@H]([C@@H](C)CC)NC(=O)[C@@H]3CCCN3C(=O)[C@@H]3CCCN3C(=O)[C@H](CCC(=O)O)NC(=O)[C@H](CO)NC1=O)C(=O)N[C@@H](CC(N)=O)C(=O)N1CCC[C@H]1C(=O)N[C@@H](CC(N)=O)C(=O)NCC(=O)N[C@@H]([C@@H](C)O)C(=O)N2` (stereo partly drawn) (HELM PEPTIDE1{C.N.P.N.G.T.C.Y.[CCC(N[*:1])C(=O)[*:2]].S.E.P.P.I}$PEPTIDE1,PEPTIDE1,1:R3-7:R3|PEPTIDE1,PEPTIDE1,1:R1-14:R2$$$V2.0) was “Active”.
`CCC1NC(=O)[C@H](Cc2ccc(O)cc2)NC(=O)[C@@H]2CSSC[C@H](NC(=O)[C@H]([C@@H](C)CC)NC(=O)[C@@H]3CCCN3C(=O)[C@@H]3CCCN3C(=O)[C@H](Cc3c[nH]c4ccccc34)NC(=O)[C@H](CO)NC1=O)C(=O)N[C@@H](CC(N)=O)C(=O)N1CCC[C@H]1C(=O)N[C@@H](CC(N)=O)C(=O)NCC(=O)N[C@@H]([C@@H](C)O)C(=O)N2` (stereo partly drawn) (HELM PEPTIDE1{C.N.P.N.G.T.C.Y.[CCC(N[*:1])C(=O)[*:2]].S.W.P.P.I}$PEPTIDE1,PEPTIDE1,1:R3-7:R3|PEPTIDE1,PEPTIDE1,1:R1-14:R2$$$V2.0): the inhibition result in series [3] was “Active”.
In the case of `CCC1NC(=O)[C@H](Cc2ccc(O)cc2)NC(=O)[C@@H]2CSSC[C@H](NC(=O)[C@H]([C@@H](C)CC)NC(=O)[C@@H]3CCCN3C(=O)[C@@H]3CCCN3C(=O)[C@H](Cc3ccc(O)cc3)NC(=O)[C@H](CO)NC1=O)C(=O)N[C@@H](CC(N)=O)C(=O)N1CCC[C@H]1C(=O)N[C@@H](CC(N)=O)C(=O)NCC(=O)N[C@@H]([C@@H](C)O)C(=O)N2` (stereo partly drawn) (HELM PEPTIDE1{C.N.P.N.G.T.C.Y.[CCC(N[*:1])C(=O)[*:2]].S.Y.P.P.I}$PEPTIDE1,PEPTIDE1,1:R3-7:R3|PEPTIDE1,PEPTIDE1,1:R1-14:R2$$$V2.0), the IC50 against Chymotrypsin, on Trypsin, at Prothrombin, at Chymase and at Cathepsin G was above 10 µM in each case. The inhibition result in series [3] was “Active”. In addition, in [4], the remaining at 24 h, 400 µM was in the range of 90 to 95%. The inhibition constant (Ki) on Myeloblastin is 0.007 µM; at Neutrophil elastase it was 0.0032 µM.
`CCC1NC(=O)[C@H](Cc2ccc(O)cc2)NC(=O)[C@@H]2CSSC[C@H](NC(=O)[C@H]([C@@H](C)CC)NC(=O)[C@@H]3CCCN3C(=O)[C@@H]3CCCN3C(=O)[C@H](Cc3ccc(O)cc3)NC(=O)[C@H](CO)NC1=O)C(=O)N[C@@H](CC(N)=O)C(=O)N1CCC[C@H]1C(=O)N[C@@H](CC(N)=O)C(=O)NCC(=O)N[C@@H](Cc1ccc(-c3ccccc3)cc1)C(=O)N2` (stereo partly drawn) (HELM PEPTIDE1{[O=C([C@H](Cc1ccc(-c2ccccc2)cc1)N[*:1])[*:2]].C.Y.[CCC(N[*:1])C(=O)[*:2]].S.Y.P.P.I.C.N.P.N.G}$PEPTIDE1,PEPTIDE1,2:R3-10:R3|PEPTIDE1,PEPTIDE1,1:R1-14:R2$$$V2.0): the inhibition entry in [5] was “Active”. Also, the IC50 against Chymotrypsin, on Trypsin, at Prothrombin, on Chymase and on Cathepsin G was above 10 µM each time. Moreover, in series [4], the remaining at 24 h, 400 µM fell in the range of 90 to 95%. Also, the Ki at Myeloblastin came out at 0.017 µM; at Neutrophil elastase it was 0.024 µM.
With `CCCC1NC(=O)[C@H](Cc2ccc(O)cc2)NC(=O)[C@@H]2CSSC[C@H](NC(=O)[C@H]([C@@H](C)CC)NC(=O)[C@@H]3CCCN3C(=O)[C@@H]3CCCN3C(=O)[C@H](Cc3ccc(O)cc3)NC(=O)[C@H](CO)NC1=O)C(=O)N[C@@H](CC(N)=O)C(=O)N1CCC[C@H]1C(=O)N[C@@H](CC(N)=O)C(=O)NCC(=O)N[C@@H](Cc1ccc(-c3ccccc3)cc1)C(=O)N2` (stereo partly drawn) (HELM PEPTIDE1{[O=C([C@H](Cc1ccc(-c2ccccc2)cc1)N[*:1])[*:2]].C.Y.[CCCC(N[*:1])C(=O)[*:2]].S.Y.P.P.I.C.N.P.N.G}$PEPTIDE1,PEPTIDE1,2:R3-10:R3|PEPTIDE1,PEPTIDE1,1:R1-14:R2$$$V2.0), the Ki at Chymotrypsin turned out to be 0.463 µM; on Myeloblastin, 0.0061 µM; at Neutrophil elastase, 0.016 µM. Besides, the half-maximal inhibitory concentration (IC50) is above 10 µM at Trypsin, above 10 µM at Prothrombin, above 10 µM at Chymase and above 5 µM on Cathepsin G. Further, in [4], the remaining at 24 h, 400 µM was 90 to 95%.
Consider `CCC1NC(=O)[C@H](Cc2ccc(O)cc2)NC(=O)[C@@H]2CSSC[C@H](NC(=O)[C@H]([C@@H](C)CC)NC(=O)[C@@H]3CCCN3C(=O)[C@@H]3CCCN3C(=O)[C@H](Cc3ccc(O)cc3)NC(=O)[C@H](CO)NC1=O)C(=O)N[C@@H](CC(N)=O)C(=O)N1CCC[C@H]1C(=O)N[C@@H](CC(N)=O)C(=O)NCC(=O)N[C@@H](CCCCNC(=O)OCc1ccccc1Cl)C(=O)N2` (stereo partly drawn) (cyclo(CNPNGK(ClZ)CY[ξAbu]SYPPI); disulfide 1-7), for which the inhibition result in series [5] is “Active”.

Broadly, the IC50 is the point on the concentration scale where inhibition reaches its midpoint. For orientation: Ki means a measure of affinity in units of concentration, obtained from inhibition or displacement. High values mean a looser hold on the target, low ones a stronger hold on the target.
